# Measured values: article PMC10582660 (Clinical and Translational Science, 2023)
# Several values for one entry are separate records, joined by “and”; a condition that tells them apart may be missing. Equal values may be shown once.
# Legend:
# [1] = Follow-up exploratory clinical study: raloxifene stool recovery; format: in vivo, human; conditions: for Raloxifene dose recovery0–48h in stool, geometric mean (CV%): stool 0 to 48 h relative to dose
# Method in brief: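 Stool collected within 48 h pre-dose and all movements 0–24 and 24–48 h post-dose (water vs acute green tea arms), held at −20°C. Blended with water (1:2.5 by weight), stored at −80°C. Methanol/0.1% formic acid extraction with internal standards. 1×, 10× and 100× dilutions dried, reconstituted, quantified by UHPLC–MS/MS (calibration 0.06–400 nM). Recovery 0–48 h expressed as % of administered dose.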
# OATP1B1 = biological target: T1, OATP1B1 (Homo sapiens, UniProt Q9Y6L6); experiment: Raloxifene as a substrate for uptake transporters; format: in vitro ADME; conditions: raloxifene 1, 10 μM, 2, 20 min, two‐fold cutoff
# T1 sequence (Q9Y6L6 1-691): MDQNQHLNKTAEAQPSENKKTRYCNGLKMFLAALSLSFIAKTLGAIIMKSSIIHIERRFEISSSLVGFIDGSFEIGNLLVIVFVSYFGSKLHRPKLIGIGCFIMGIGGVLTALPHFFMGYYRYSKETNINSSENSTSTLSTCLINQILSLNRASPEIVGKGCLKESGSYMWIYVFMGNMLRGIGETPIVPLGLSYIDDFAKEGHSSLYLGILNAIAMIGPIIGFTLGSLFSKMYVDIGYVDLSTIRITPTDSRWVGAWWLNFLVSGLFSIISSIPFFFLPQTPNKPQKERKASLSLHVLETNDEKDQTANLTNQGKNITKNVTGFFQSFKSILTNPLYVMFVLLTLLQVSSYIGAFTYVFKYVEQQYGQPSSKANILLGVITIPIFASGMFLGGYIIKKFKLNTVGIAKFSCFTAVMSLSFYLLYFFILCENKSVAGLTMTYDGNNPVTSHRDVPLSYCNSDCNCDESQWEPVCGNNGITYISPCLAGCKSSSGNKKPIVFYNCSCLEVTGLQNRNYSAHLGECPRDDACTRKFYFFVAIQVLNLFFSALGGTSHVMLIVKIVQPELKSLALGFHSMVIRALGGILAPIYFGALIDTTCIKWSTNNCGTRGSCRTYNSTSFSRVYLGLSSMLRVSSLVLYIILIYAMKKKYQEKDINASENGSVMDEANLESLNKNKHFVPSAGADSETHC
# Method in brief: (§1)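 Uptake of test compound (1 and 10 μM, 2 and 20 min) measured in transporter-expressing HEK293 or MDCKII cells or inside-out membrane vesicles. Run with positive-control probe substrates and inhibitors, plus empty-vector or untransfected control cells. Fold-accumulation relative to control cells judged against a two-fold cutoff for substrate status.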
# OAT3 = biological target: T2, OAT3 (Homo sapiens, UniProt Q8TCC7); experiment: Raloxifene as a substrate for uptake transporters; format: in vitro ADME; conditions: raloxifene 1, 10 μM, 2, 20 min, two‐fold cutoff
# T2 sequence (Q8TCC7 1-542): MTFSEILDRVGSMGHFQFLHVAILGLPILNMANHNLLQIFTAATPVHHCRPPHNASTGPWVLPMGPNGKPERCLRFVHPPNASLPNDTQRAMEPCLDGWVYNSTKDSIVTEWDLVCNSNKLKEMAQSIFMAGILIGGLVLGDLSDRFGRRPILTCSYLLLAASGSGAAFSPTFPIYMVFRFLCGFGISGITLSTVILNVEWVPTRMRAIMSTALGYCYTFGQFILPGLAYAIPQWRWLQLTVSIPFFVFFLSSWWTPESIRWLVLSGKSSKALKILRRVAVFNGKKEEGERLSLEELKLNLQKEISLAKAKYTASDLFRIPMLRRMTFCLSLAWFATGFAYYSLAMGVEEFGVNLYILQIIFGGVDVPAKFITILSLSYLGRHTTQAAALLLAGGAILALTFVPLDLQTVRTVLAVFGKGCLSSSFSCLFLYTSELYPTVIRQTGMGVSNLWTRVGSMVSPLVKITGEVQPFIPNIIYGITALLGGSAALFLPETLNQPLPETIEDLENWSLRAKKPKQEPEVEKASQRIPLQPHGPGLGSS
# Method in brief: as §1
# [2] = after oral administration; cited from earlier work
# OATP1B3 = biological target: T3, OATP1B3 (Homo sapiens, UniProt Q9NPD5); experiment: Raloxifene as a substrate for uptake transporters; format: in vitro ADME; conditions: raloxifene 1, 10 μM, 2, 20 min, two‐fold cutoff
# T3 sequence (Q9NPD5 1-702): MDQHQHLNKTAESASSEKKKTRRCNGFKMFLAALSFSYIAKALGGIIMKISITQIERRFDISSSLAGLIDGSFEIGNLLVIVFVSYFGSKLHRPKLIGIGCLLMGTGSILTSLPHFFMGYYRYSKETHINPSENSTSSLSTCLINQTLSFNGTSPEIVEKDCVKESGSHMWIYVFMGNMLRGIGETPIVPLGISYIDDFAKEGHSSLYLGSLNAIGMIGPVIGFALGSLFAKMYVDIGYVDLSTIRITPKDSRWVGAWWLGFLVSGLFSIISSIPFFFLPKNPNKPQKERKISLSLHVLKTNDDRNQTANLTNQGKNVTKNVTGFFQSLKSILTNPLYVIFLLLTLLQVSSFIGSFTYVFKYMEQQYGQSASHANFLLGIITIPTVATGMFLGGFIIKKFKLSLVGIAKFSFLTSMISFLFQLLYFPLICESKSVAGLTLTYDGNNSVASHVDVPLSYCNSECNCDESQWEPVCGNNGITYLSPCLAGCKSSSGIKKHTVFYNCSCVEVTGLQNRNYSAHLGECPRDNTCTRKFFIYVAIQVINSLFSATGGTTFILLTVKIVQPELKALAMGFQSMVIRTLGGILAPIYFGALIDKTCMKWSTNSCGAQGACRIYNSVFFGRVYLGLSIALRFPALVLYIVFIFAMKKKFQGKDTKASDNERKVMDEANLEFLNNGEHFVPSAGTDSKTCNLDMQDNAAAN
# Method in brief: as §1
# [3] = Follow-up exploratory clinical study: plasma pharmacokinetics; format: in vivo, human; conditions: for Cmax / Tmax / AUC(0-t): both, human, plasma, oral; for AUC(0-t): AUC0–48h, geometric mean (CV%)
# Method in brief: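 Six healthy adults (3 male, 3 female) in sequential arms ≥7 days apart: oral test compound with water, then with acute brewed green tea, then tea alone. Plasma sampled 0–48 h at the main-study times. Analysed by UHPLC–MS/MS for parent and glucuronides. […] Green tea/baseline ratios on log-transformed data, paired two-tailed t-test.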
# [4] = follow-up study, acute green tea vs baseline
compound,measurement,setting,value
"O=C(c1ccc(OCCN2CCCCC2)cc1)c1c(-c2ccc(O)cc2)sc2cc(O)ccc12 [Raloxifene, raloxifene, reference compound]",Raloxifene dose recovery0–48h green tea/baseline ratio (90% CI),[1]; acute green tea vs baseline,1.05 (0.45–2.43)
same,Percentage change in raloxifene stool recovery,"[1]; baseline to acute green tea, individual participants",−70% and 440% and −80% and 300% and 10% and −14%
same,Raloxifene stool recovery,"[1]; baseline, individual participants no. 8, 11, 12, 16, 17, 18",1.7% and 0.27% and 93.8% and 18.0% and 17.4% and 69.8%
same,"Raloxifene dose recovery0–48h in stool, geometric mean (CV%)",[1]; acute green tea,10.6 (103) %
same,"Raloxifene dose recovery0–48h in stool, geometric mean (CV%)",[1]; baseline,10.1 (115) %
same,fold‐accumulation,OATP1B1,1.04–1.19
same,fold‐accumulation,OAT3,0.75–1.03
same,oral bioavailability,[2],< 2%
same,fold‐accumulation,OATP1B3,1.56–1.70
same,Cmax,[3],0.28 nM
same,Tmax,[3],1 h
same,Cmax,[3]; 60 mg,0.32 nM
same,Tmax,[3]; 60 mg,1.25 h
same,AUC(0-t),"[3]; 60 mg, follow-up study, six healthy adults, baseline",8.25 nM·h
same,AUC(0-t),"[3]; follow-up study, acute green tea",7.46 nM·h
same,AUC0–48h green tea/baseline ratio (90% CI),[3]; [4],0.90 (0.77–1.03)
same,"Cmax,1 green tea/baseline ratio (90% CI)",[3]; [4],0.87 (0.72–1.07)
same,magnitude of the decrease in raloxifene AUC with green tea,[3]; follow‐up study,10%
